ABCB6 inh MLPCN = ABCB6 transporter inhibitors, primary screen, K562-ABCB6 cells, flow cytometry, MLPCN library; fluorescence ratio to DMSO, % at 10 µM; ATP-binding cassette sub-family B member 6 (Homo sapiens), Q9NP58; AID 602162, 2011; 0.19% of 360,000 active; K562-ABCB6 porphyrin accumulation, 1 h; hits give low values;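 active means fluorescence ratio to DMSO below 75%, the collection mean minus 3 SD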;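 further: signal is porphyrin accumulated inside mitochondria; lower ratio means ABCB6 inhibition with less porphyrin fluorescence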
PG9 binder = binders of HIV-1 gp120 antibody PG9, primary screen, biochemical, TR-FRET | HIV-1 gp120 / PG9 antibody interaction | TR-FRET gp120-PG9 antibody binding | inhibition, % at 6.7 µM | 0.43% of 360,000 active | AID 624416, 2012; in the data active means inhibition above about 8.5%
Arrestin-AP2 inh = inhibitors of beta-arrestin/AP2 binding, primary screen, biochemical, GPCR trafficking, flow cytometry. beta-arrestin 1 C-terminal peptide binding to AP2 beta2-adaptin appendage (human). FITC-arrestin peptide / GST-AP2 beads; AP2 beta2 appendage carries R879A mutation. inhibition, % at 10 µM. 0.31% of 340,000 active;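 active means inhibition above a set limit, near 3 SD of compounds lacking own fluorescence, cut at about 54% in these data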
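test system = AP2 appendage R879A on GSH beads | buffer or medium = PBS plus Tween 20 (0.05%) and BSA (0.1%) | incubation = 12 min plus 1 h, RT | detection = bead flow cytometry, FITC channel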
iPSC survival up = enhancers of single-cell hiPSC survival, primary screen, ATPlite luminescence; 100% = ROCK inhibitor wells, 0% = DMSO; survival enhancement, % at 20 µM; 0.044% of 360,000 active; in the data active means survival enhancement above about 18%;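 further: cells exposed to compounds for 16 hours before the ATP read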
Arr AP2 CP1 = inhibitors of arrestin peptide binding to AP2, confirmation, biochemical, cherry pick 1, flow cytometry beads. shares compounds with Arrestin-AP2 inh. GST-AP2 beads, FITC arrestin peptide binding; GST-fused beta2-adaptin appendage, R879A mutant. inhibition, % at 10 µM. 2% of 1,300 active. AID 504908, 2011;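 active means inhibition above a set limit, roughly 3 SD of non-fluorescent compound noise, cut at about 38% in these data; inactive means inhibition at or below that limit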;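 further: loss of bead fluorescence from 50 nM FITC arrestin peptide bound to appendage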
Target sequence (P63010 whole entry, looked up, the tested form may be a part, one chain of several): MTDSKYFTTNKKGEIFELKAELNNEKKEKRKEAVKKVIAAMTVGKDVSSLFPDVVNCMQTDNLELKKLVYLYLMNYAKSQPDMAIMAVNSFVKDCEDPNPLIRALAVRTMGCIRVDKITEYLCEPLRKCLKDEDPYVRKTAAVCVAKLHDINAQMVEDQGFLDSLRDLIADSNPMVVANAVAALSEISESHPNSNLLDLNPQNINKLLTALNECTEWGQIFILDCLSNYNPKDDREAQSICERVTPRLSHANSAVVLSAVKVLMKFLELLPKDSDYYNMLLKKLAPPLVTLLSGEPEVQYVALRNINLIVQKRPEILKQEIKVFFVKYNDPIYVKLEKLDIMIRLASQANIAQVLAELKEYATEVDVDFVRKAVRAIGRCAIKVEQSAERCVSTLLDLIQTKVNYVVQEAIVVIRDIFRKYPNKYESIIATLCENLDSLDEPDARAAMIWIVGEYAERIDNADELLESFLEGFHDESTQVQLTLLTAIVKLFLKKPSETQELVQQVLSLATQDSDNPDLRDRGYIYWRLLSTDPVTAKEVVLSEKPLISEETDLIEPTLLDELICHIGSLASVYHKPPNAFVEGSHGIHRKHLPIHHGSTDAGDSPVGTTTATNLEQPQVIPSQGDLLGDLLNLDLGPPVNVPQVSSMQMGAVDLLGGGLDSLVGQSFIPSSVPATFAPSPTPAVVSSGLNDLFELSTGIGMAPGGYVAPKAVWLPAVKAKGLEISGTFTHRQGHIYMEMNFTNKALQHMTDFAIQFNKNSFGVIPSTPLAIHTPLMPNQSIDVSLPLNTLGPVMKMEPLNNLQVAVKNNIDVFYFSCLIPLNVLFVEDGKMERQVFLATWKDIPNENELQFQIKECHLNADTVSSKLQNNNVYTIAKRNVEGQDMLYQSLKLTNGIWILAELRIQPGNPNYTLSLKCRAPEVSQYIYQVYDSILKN
GST GSH counter = GST-fluorescein capture on glutathione beads, confirmation, artefact control for arrestin-AP2 inhibitor project, biochemical, cherry pick 1, flow cytometry. inhibition, % at 10 µM. 2% of 1,300 active. AID 588338, 2011. GST-fluorescein binding to GSH beads, fluorescence, counter-screen. shares compounds with Arrestin-AP2 inh;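 active means inhibition above 50%, about 3 SD of the inhibition seen with non-fluorescent compounds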;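 further: fluorescein maleimide labelled GST captured on 4 micron glutathione beads; higher means more loss of bead fluorescence from quenching or blocked binding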
Of the large screens only hits and unclear results are named; the others gave an inactive call (follow-up assays come after a bar, where shown). Only some compounds are listed: those with a hit (about 0.89% of all), similar ones and a draw of the others.

Cc1ccc(NC(=O)COC(=O)C2CSC3(C)CCC(=O)N23)cc1S(=O)(=O)N1CCOCC1 (stereo not given)	Arrestin-AP2 inh 63.5 | Arr AP2 CP1 inactive | GST GSH counter inactive
COc1ccc(C(=O)Nc2ccc(S(=O)(=O)NC(C)=O)cc2)cc1[N+](=O)[O-]	none
Cn1nnc(NC(=S)NC(=O)c2cccc3c(Cl)cccc23)n1	Arrestin-AP2 inh 56 | Arr AP2 CP1 inactive | GST GSH counter inactive
COc1cc(NC(=O)COc2ccccc2)c(OC)cc1NC(C)=O	Arrestin-AP2 inh 60 | Arr AP2 CP1 inactive | GST GSH counter inactive
O=C1C=CC(=O)c2c(O)c(N3CCN(CCO)CC3)c(Cl)c(O)c21	Arrestin-AP2 inh 80 | Arr AP2 CP1 44 | GST GSH counter inactive
COC(=O)C1=C(C)N(Cc2cccc(C(F)(F)F)c2)C(=NCc2cc(OC)c(OC)c(OC)c2)NC1c1cccc(F)c1 (stereo not given)	none (no result: ABCB6 inh MLPCN, Arrestin-AP2 inh, iPSC survival up)
CCOC(=O)C1(Cc2cccc(Cl)c2)CCCN(C(=O)CN2C(=O)CSC2=O)C1 (stereo not given)	Arrestin-AP2 inh 62 | Arr AP2 CP1 inactive | GST GSH counter inactive
CCC(=O)c1cn(CC(=O)O)c2ccccc12	none
CCOC(=O)NC(=O)CSc1cc(C)c2cc(C)cc(C)c2n1	none
CON(c1nc(Cl)nc(N(C)C)n1)S(=O)(=O)c1ccccc1Cl	none
O=c1ccc(-c2ccc(S(=O)(=O)N3CCN(c4cccc(Cl)c4)CC3)o2)n[nH]1	none
Cc1ccc(-c2cc(C(F)F)n3ncc(C(=O)N4CCCc5ccccc54)c3n2)cc1	none | Arr AP2 CP1 inactive | GST GSH counter inactive
Cc1cccc(C(=O)Nc2ccc3c(c2)C(=O)NC3=O)c1	none
O=C(/C=C(\Nc1ccc(Br)c(F)c1)c1ccccc1)c1ccccc1	none (no result: ABCB6 inh MLPCN, Arrestin-AP2 inh, iPSC survival up)
C[C@@H]1C=CCCO[C@]12C(=O)Nc1ccccc12	none (no result: ABCB6 inh MLPCN, Arrestin-AP2 inh, iPSC survival up)
CC(=O)Nc1nnc(S(=O)(=O)N2CCN(c3ccc(Cl)cc3[N+](=O)[O-])CC2)s1	Arrestin-AP2 inh 56 | Arr AP2 CP1 inactive | GST GSH counter inactive
CCCCC1=CC2=C(c3ccco3)C(=O)C(C)(OC(=O)c3ccc(OC)cc3)C(=O)C2=CN1CC1CC1 (stereo not given)	none
COc1cccc(NC(=O)Cn2c(=O)n(-c3cc(OC)c(OC)c(OC)c3)c(=O)c3ccccc32)c1	none
COc1ccc(C2Nc3ccccc3C(=O)N2NS(C)(=O)=O)cc1OC (stereo not given)	Arrestin-AP2 inh 71 | Arr AP2 CP1 inactive | GST GSH counter inactive
CC(=O)NCc1ccc(OCCCN2CCC(C(O)(c3ccccc3)c3ccccc3)CC2)cc1	none (no result: ABCB6 inh MLPCN, Arrestin-AP2 inh, iPSC survival up)
Cc1ccccc1OCC(=O)Nc1cccc2nsnc12	Arrestin-AP2 inh 101 | Arr AP2 CP1 inactive | GST GSH counter inactive
CC12CCC(=O)N1C(C(=O)OCC(=O)Nc1cccc(Br)c1)CS2 (stereo not given)	none | Arr AP2 CP1 inactive | GST GSH counter inactive
COc1ccc2c(C)cc(SCC(=O)Nc3cccnc3Cl)nc2c1	none
COCc1cc(N2CCN(C(=O)OC(C)(C)C)C[C@H]2C)ccc1N1CCN(Cc2ccccc2)[C@@H](C)C1	none (no result: ABCB6 inh MLPCN, Arrestin-AP2 inh, iPSC survival up)
COc1cc(/C=C(\C#N)c2nc3ccccc3[nH]2)ccc1OC(=O)c1ccco1	Arrestin-AP2 inh 97 | Arr AP2 CP1 inactive | GST GSH counter inactive
CCCn1c(=S)[nH]c2sc3c(c2c1=O)CCCC3	none
COc1ccc(S(=O)(=O)c2ccc(OCC3CO3)cc2)cc1 (stereo not given)	Arrestin-AP2 inh 64.2 | Arr AP2 CP1 inactive | GST GSH counter inactive
CN(CCOc1ccccc1)C(=O)c1cc([N+](=O)[O-])cc([N+](=O)[O-])c1	Arrestin-AP2 inh 60.2 | Arr AP2 CP1 inactive | GST GSH counter inactive
COc1ccc2[nH]c(=O)c(CN(C(=O)NC3CCCCC3)C3CCCCC3)cc2c1	none
COc1cccc(CN(C)[C@H]2C[C@H]3c4[nH]c5ccccc5c4CCN3C[C@H]2[C@H](C)O)c1OC	none (no result: ABCB6 inh MLPCN, Arrestin-AP2 inh, iPSC survival up)
O=C(CCn1c(=O)oc2ccccc21)NCc1ccc2c(c1)OCO2	none
C[C@H](c1ccccc1)N1C[C@@H](COCc2ccccc2)Oc2cccc(Oc3ccc(F)cc3)c2S1(=O)=O	none (no result: ABCB6 inh MLPCN, Arrestin-AP2 inh, iPSC survival up)
CCc1cc2cc(C)c(C)cc2nc1SCC(=O)Nc1cc(C)on1	none
CCOC(=O)Nc1cc(=O)c([N+](=O)[O-])c(N)[nH]1	none (no result: ABCB6 inh MLPCN, Arrestin-AP2 inh, iPSC survival up)
CC(C)C[C@H](NC(=O)c1cccs1)C(=O)N1CCC[C@H]1C(=O)NCc1ccccc1	none (no result: ABCB6 inh MLPCN, Arrestin-AP2 inh, iPSC survival up)
CCN(CC)CCN(Cc1cc2cc3c(cc2[nH]c1=O)OCCO3)C(=O)NC1CCCCC1	none | Arr AP2 CP1 inactive | GST GSH counter inactive
COc1ccc(C(=O)Nc2cc(C)nn2-c2nc3ccccc3[nH]2)c(OC)c1	none | Arr AP2 CP1 inactive | GST GSH counter inactive
COC(=O)Cc1nnn2c1[C@@H](C)[C@@H](c1ccccc1Br)OC[C@@H]2c1ccccc1	none (no result: ABCB6 inh MLPCN, Arrestin-AP2 inh, iPSC survival up)
O=C(COC(=O)c1cccnc1Cl)Nc1ncc(Cl)cc1Cl	none
CC12CCC(=O)N1C(C(=O)OCC(=O)Nc1ccc(S(N)(=O)=O)cc1)CS2 (stereo not given)	none | Arr AP2 CP1 inactive | GST GSH counter inactive
COc1ccc(OC)c(-c2csc(NC(=O)CN3C(=O)NC4(CCCC4)C3=O)n2)c1	Arrestin-AP2 inh 68 | Arr AP2 CP1 inactive | GST GSH counter inactive
COc1ccc(-c2nc(-c3cccs3)no2)cc1	none
CCCCCOC(=O)CCN1C(=O)/C(=C2\SC(=S)N(CCC(=O)OCCCCC)C2=O)SC1=S	Arrestin-AP2 inh 56 | Arr AP2 CP1 inactive | GST GSH counter inactive
Cc1ccc(-c2nc3ccccc3s2)cc1NC(=O)c1ccc2c(c1)OCO2	Arrestin-AP2 inh 58.2 | Arr AP2 CP1 inactive | GST GSH counter inactive
Cc1cccc(-c2nsc(SCC(=O)Nc3ccc4c(c3)OCO4)n2)c1	none
CC(C)Cn1c(N)c(C(=O)COC(=O)c2ccc(Br)cc2)c(=O)n(C)c1=O	none | Arr AP2 CP1 inactive | GST GSH counter inactive
COC(=O)CCC[C@H](C)[C@@H](NS(=O)(=O)c1ccc(C)cc1)C(C)(C)C	none (no result: ABCB6 inh MLPCN, Arrestin-AP2 inh, iPSC survival up)
CN1CCN(S(=O)(=O)c2cc([N+](=O)[O-])ccc2Cl)CC1	none
COC(=O)C1=C(C)N(C)C(=NCc2ccc3c(c2)OCO3)NC1c1ccc(Cl)cc1 (stereo not given)	none (no result: ABCB6 inh MLPCN, Arrestin-AP2 inh, iPSC survival up)
CCn1c(=O)n(CC(=O)Nc2cc(OC)c(OC)c(OC)c2)c(=O)c2ccccc21	none | Arr AP2 CP1 inactive | GST GSH counter inactive
